Laboratory results reported in PubChem BioAssay.
Records with an inconclusive call do not appear.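 How the source made its calls, unless noted: active means RAM network inhibition above 8.4% in each of two replicates, 3 SD over the compound average; inconclusive means above 8.4% inhibition in only one replicate; inactive means 8.4% inhibition or less in each replicate.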

Tests used:
[1] = OD615 S. cerevisiae growth inhibition, permissive medium, pilot counter-assay, permissive growth control for S. cerevisiae lifespan shortening project (AID 705;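 active means growth inhibition above 25% in both replicates, a cutoff set 3 SD above the mean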); conditions: OD615, 24 h, at 10 µM, stronger effect = higher value
Outline: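 Material: engineered DeaD yeast; compound dosing: one dose 10 µM, DMSO 0.25% final; measure: yeast growth inhibition indicated by reduced 24 h OD615; detection: OD615 turbidity read; incubation: cells pre-grown 4 h, then 24 h compound exposure, 30 °C humidified; medium: permissive synthetic complete medium with raffinose and galactose carbon sources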

[2] = Restrictive medium S. cerevisiae growth inhibition, OD615, pilot screen of yeast lifespan reduction project, restrictive growth control (AID 706;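 active means growth inhibition above a set limit, 3 SD over mean compound inhibition, in both replicates, cut at about 43% in these data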;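 further: modified DeaD lifespan yeast strain shifted to restrictive glucose medium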); conditions: OD615, 48 h, at 10 µM, stronger effect = higher value
Outline: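 material = engineered S. cerevisiae DeaD strain | medium = glucose-based CSMM-D restrictive medium | times = 4 h pre-incubation, 48 h exposure at 30 °C | technique = OD615 absorbance reading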

[3] = viability gain of MRP-1-high H69AR cells under doxorubicin, pilot screen, MRP-1 activator project, CellTiter-Glo, duplicate (AID 807;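 active means viability increase at or above a cutoff of the median across tested compounds plus 3 SD, cut at about 8.5% in these data, passing the limit was not always enough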;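 further: compound pretreatment 18-22 h then 72 h combined with doxorubicin; 0% = doxorubicin alone and 100% = vehicle without doxorubicin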); conditions: H69AR viability with doxorubicin, CellTiter-Glo luminescence; at 10 µM; stronger effect = higher value
[4] = growth suppression of beta-catenin knockout HCT116, pilot screen, human colon tumor cells (AID 823;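 active means cell viability at or below a set limit in both duplicate runs, the limit being the all-compound median minus 4 SD, cut at about 23% in these data, passing the limit was not always enough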;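 further: 0% = wells killed by 20 µM Hyamine and 100% = untreated DMSO cell wells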); conditions: CellTiter-Glo, 60 h, at 10 µM, stronger effect = lower value
[5] = growth suppression of PTEN-deleted HCT116, pilot screen, cell-based, HCT116 clonal line, CellTiter-Glo (AID 824;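 active means viability at or below 27.92% in each of two runs, the all-compound median minus 4 SD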;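 further: 0% = 20 µM Hyamine control and 100% = vehicle cell control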); conditions: 60 h, at 10 µM, stronger effect = lower value
[6] = inhibitors of the yeast RAM network, pilot screen, dse1pr::URA3 reporter, 5-FOA selection (AID 869;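 active means inhibition over a set limit, the all-compound mean plus 3 SD, in both replicate runs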;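 further: 0% = DMSO wells with no growth and 100% = 10 µM 1-NA-PP1 with full growth; RAM network block rescues cells from 5-FOA so hits raise OD615 growth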); conditions: S. cerevisiae dse1pr::URA3 5-FOA growth, OD615, 2 d; at 10 µM; stronger effect = higher value; strain carries analog-sensitive mutant Cbk1 kinase
[7] = RAM signaling pathway blockade in yeast – S. cerevisiae, Pdr1DBD-CYC8 efflux-inhibited sensitized strain, primary screen (AID 1298);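 further: 0% = DMSO untreated cells without growth and 100% = 10 µM 1-NA-PP1 full growth; higher means more yeast growth rescued from 5-FOA killing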; conditions: S. cerevisiae cbk1-as DSE1-URA3 strain, 5-FOA growth OD615, 2 d; at 50 µM; stronger effect = higher value

C=CCNc1ncnc2ccc(Br)cc12
inactive: growth inhibition [1] 2.36% | growth inhibition [2] 9.25% | viability increase [3] -5.67% | viability [4] 84.1% | viability [5] 75.8% | inhibition [6] 1.87% | RAM network inhibition [7] 4.09%

O=C1CC(c2ccc(S(=O)(=O)NCc3ccncc3)cc2)CN1 (stereo unspecified)
inactive: growth inhibition [1] -10.3% | growth inhibition [2] -7.88% | viability increase [3] -0.07% | viability [4] 99.7% | viability [5] 97.2% | inhibition [6] 1.73% | RAM network inhibition [7] 1.15%

O=C(CSc1nc2c(c(=O)n1-c1ccc(Cl)cc1)SCC2)Nc1ccc2c(c1)OCCO2
inactive: growth inhibition [1] -7.54% | growth inhibition [2] 10.9% | viability increase [3] -2.7% | viability [4] 92% | viability [5] 84.8% | inhibition [6] 2.02% | RAM network inhibition [7] 4.16%

O=C(Nc1ccc(N2CCCCC2)cc1)c1cncc(Br)c1
inactive: growth inhibition [1] 5.98% | growth inhibition [2] 15.3% | viability increase [3] -4.57% | viability [4] 100% | viability [5] 96.8% | inhibition [6] 1.98% | RAM network inhibition [7] 5.26%

COc1cccc(-c2nn(C)c3sc(C(=O)NCc4ccc5c(c4)OCO5)cc23)c1
inactive: growth inhibition [1] 2.61% | growth inhibition [2] 9.31% | viability increase [3] -2.08% | viability [4] 92.6% | viability [5] 82.7% | inhibition [6] 4.3% | RAM network inhibition [7] 12.7%

COCCN(CCOC)Cc1c(O)ccc2c3c(c(=O)oc12)CCC3
inactive: growth inhibition [1] -1.66% | growth inhibition [2] 7.01% | viability increase [3] -1.42% | viability [4] 99.9% | viability [5] 102% | inhibition [6] -0.65% | RAM network inhibition [7] -0.97%

COc1ccc(Cl)cc1S(=O)(=O)N1CCN=C1C
inactive: growth inhibition [1] 1.52% | growth inhibition [2] -3.21% | viability increase [3] -2.75% | viability [4] 90.8% | viability [5] 90% | inhibition [6] 0.03% | RAM network inhibition [7] 7.99%

CCSc1nnc(NC(=O)CCc2ccccc2)s1
inactive: growth inhibition [1] 0.055% | growth inhibition [2] -7.23% | viability increase [3] -1.7% | viability [4] 88.7% | viability [5] 95.1% | inhibition [6] 3.51% | RAM network inhibition [7] 3.66%

CC(c1ccc(Br)cc1)N1CC23C=CC(O2)C(C(=O)O)C3C1=O (stereo unspecified)
inactive: growth inhibition [1] 0.305% | growth inhibition [2] 6.24% | viability increase [3] -0.16% | viability [4] 102% | viability [5] 99.7% | inhibition [6] 1.27% | RAM network inhibition [7] -1.25%

CCc1ccc(C2N(c3ccc(OC)cc3)C(=O)C3CCCN32)cc1 (stereo unspecified)
inactive: growth inhibition [1] 2.83% | growth inhibition [2] -2.37% | viability increase [3] -1.6% | viability [4] 95.3% | viability [5] 101% | inhibition [6] 0.83% | RAM network inhibition [7] 0.23%

COc1ccc(C2CC(=O)c3cnc(NC(=O)c4ccccc4)nc3C2)cc1OC (stereo unspecified)
inactive: growth inhibition [1] -3.28% | growth inhibition [2] -0.645% | viability increase [3] -3.55% | viability [4] 105% | viability [5] 96.6% | inhibition [6] 0.895% | RAM network inhibition [7] 5.34%

Cc1ccc2oc(=O)c3cnn(CC(=O)N4CCc5ccccc5C4)c3c2c1
inactive: growth inhibition [1] -10.4% | growth inhibition [2] -4.8% | viability increase [3] -0.98% | viability [4] 93.5% | viability [5] 92.1% | inhibition [6] 1.77% | RAM network inhibition [7] 3.4%

Cc1ccnc(N2C(=O)c3ccccc3C2Nc2cccc(C)c2C)c1 (stereo unspecified)
inactive: growth inhibition [1] -14% | growth inhibition [2] -0.8% | viability increase [3] 0.92% | viability [4] 92% | viability [5] 87.1% | inhibition [6] 1.32% | RAM network inhibition [7] 6.56%

O=C(C1CCN(S(=O)(=O)c2cccc3cccnc23)CC1)N1CCCC1
inactive: growth inhibition [1] 11.8% | growth inhibition [2] 7.97% | viability increase [3] -3.23% | viability [4] 97% | viability [5] 87.9% | inhibition [6] 1.52% | RAM network inhibition [7] 0.06%

CC(=O)C(C)Oc1ccc2c3c(c(=O)oc2c1)CCCC3 (stereo unspecified)
inactive: growth inhibition [1] -6.26% | growth inhibition [2] 9.38% | viability increase [3] 0.37% | viability [4] 93% | viability [5] 91.1% | inhibition [6] 2.3% | RAM network inhibition [7] 0.72%

CC(C)Cc1cc(-c2ccco2)c(C#N)c(N)n1
inactive: growth inhibition [1] -11.4% | growth inhibition [2] -17.1% | viability increase [3] -4.39% | viability [4] 80.9% | viability [5] 89.4% | inhibition [6] 3.23% | RAM network inhibition [7] 9.01%

CC(=O)N1c2ccccc2C(=O)C1N1CCCCC1 (stereo unspecified)
inactive: growth inhibition [1] -3.63% | growth inhibition [2] -9.52% | viability increase [3] -3.42% | viability [4] 93.1% | viability [5] 84.4% | inhibition [6] 0.985% | RAM network inhibition [7] -1.19%

O=C(C1CCCN(S(=O)(=O)c2cccc3cccnc23)C1)N1CCN(c2ccccc2F)CC1 (stereo unspecified)
inactive: growth inhibition [1] -5.55% | growth inhibition [2] 7.3% | viability increase [3] -0.18% | viability [4] 73.2% | viability [5] 76.5% | inhibition [6] -0.265% | RAM network inhibition [7] 2.98%
